Source: ChEMBL document CHEMBL1125639, “Synthesis and resolution of (+-)-7-chloro-8-hydroxy-1-(3'-iodophenyl)-3-methyl-2,3,4,5-tetrahydro- 1H-3- benzazepine (TISCH): a high affinity and selective iodinated ligand for CNS D1 dopamine receptor” (J Med Chem, 1991)
Several values for one entry are separate records, joined by “and”; a condition that tells them apart may be missing. Identical values can stand only once.

Experiments:
Rattus norvegicus [1] = assay: Biodistribution of compound in rats spleen after an intravenous injection was measured at 24 hr; type: ADME, organism-based; conditions: in vivo
Method in brief: (§1)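 Male Sprague-Dawley rats (225-300 g), free access to food and water. Under ether anesthesia, given 0.2 mL saline containing 125I-labelled ligand (2-5 μCi, ~2200 Ci/mmol) into the femoral vein. Killed by cardiac excision at set times. Organs removed, weighed and gamma-counted. % dose/organ is taken against diluted injectate aliquots, with blood and muscle assumed to be 7% and 40% of body weight. Mean of 3 rats ± std dev.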

Rattus norvegicus [2] = assay: Biodistribution of compound in rats liver after an intravenous injection was measured at 4 hr; type: ADME, organism-based; conditions: in vivo; method in brief: as §1
Rattus norvegicus [3] = assay: Biodistribution of compound in rats thyroid after an intravenous injection was measured at 24 hr; type: ADME, organism-based, Thyroid gland; conditions: in vivo
Method in brief: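 Male Sprague-Dawley rats (225-300 g), free access to food and water; under ether anesthesia, 0.2 mL saline containing [125I]-labeled ligand (2-5 μCi, ~2200 Ci/mmol) injected into femoral vein; killed by cardiac excision under ether at set times. […] removed, weighed, gamma-counted; % dose/organ from comparison with diluted aliquots of injectate; mean of 3 rats ± std dev.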

Rattus norvegicus [4] = assay: Biodistribution ratio measured as the ratio of compound present in brain to that of blood at 30 minutes after intravenous injection; type: ADME, organism-based; conditions: 0.5 h
Method in brief: (§2)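 Male Sprague-Dawley rats (225-300 g) given 0.2 mL saline containing [125I]-labeled ligand (2-5 μCi, ~2200 Ci/mmol) via femoral vein under ether anesthesia; sacrificed at set times by cardiac excision. Brain and blood weighed and gamma-counted against diluted injectate; ratio taken from % dose/gram values, 3 rats per time point.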

Rattus norvegicus [5] = assay: Biodistribution of compound in rats blood after an intravenous injection was measured at 4 hr; type: ADME, organism-based; conditions: in vivo; method in brief: as §1
Rattus norvegicus [6] = assay: Biodistribution of compound in rats spleen after an intravenous injection was measured at 1 hr; type: ADME, organism-based; conditions: in vivo; method in brief: as §1
Rattus norvegicus [7] = assay: Biodistribution of compound in rats muscle after an intravenous injection was measured at 4 hr; type: ADME, organism-based, Muscle tissue; conditions: in vivo; method in brief: as §1
Rattus norvegicus [8] = assay: Biodistribution of compound in rats lung after an intravenous injection was measured at 2 min; type: ADME, organism-based; conditions: in vivo; method in brief: as §1
Rattus norvegicus [9] = assay: Biodistribution of compound in rats lung after an intravenous injection was measured at 24 hr; type: ADME, organism-based; conditions: in vivo; method in brief: as §1
Rattus norvegicus [10] = assay: Biodistribution of compound in rats muscle after an intravenous injection was measured at 2 min; type: ADME, organism-based, Muscle tissue; conditions: in vivo; method in brief: as §1
Rattus norvegicus [11] = assay: Biodistribution of compound in rats skin after an intravenous injection was measured at 4 hr; type: ADME, organism-based, Zone of skin; conditions: in vivo; method in brief: as §1
Rattus norvegicus [12] = assay: Biodistribution of compound in rats heart after an intravenous injection was measured at 24 hr; type: ADME, organism-based; conditions: in vivo; method in brief: as §1
Rattus norvegicus [13] = assay: Biodistribution of compound in rats kidney after an intravenous injection was measured at 1 hr; type: ADME, organism-based; conditions: in vivo; method in brief: as §1
Rattus norvegicus [14] = assay: Biodistribution of compound in rats heart after an intravenous injection was measured at 1 hr; type: ADME, organism-based; conditions: in vivo; method in brief: as §1
Rattus norvegicus [15] = assay: (§3) Biodistribution ratio measured as the ratio of compound present in brain to that of blood at 4 hr after intravenous injection; type: ADME, organism-based; conditions: brain, 4 h; method in brief: as §2
[16] = as §3; type: ADME, organism-based; conditions: rat; method in brief: as §2
Rattus norvegicus [17] = assay: Biodistribution of compound in rats muscle after an intravenous injection was measured at 30 min; type: ADME, organism-based, Muscle tissue; conditions: in vivo, 0.5 h; method in brief: as §1
Rattus norvegicus [18] = assay: Regional brain distribution of compound in rats striatum after an intravenous injection was measured at 30 min; type: ADME, organism-based; conditions: in vivo, 0.5 h
Method in brief: (§4)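 After femoral-vein injection of [125I]-labeled ligand (2-5 μCi, ~2200 Ci/mmol, 0.2 mL saline, ether anesthesia) into male Sprague-Dawley rats (225-300 g), brains were dissected into cortex, striatum and cerebellum, weighed and gamma-counted. % dose/gram calculated against diluted initial dose; regional ratio = % dose/gram of region divided by that of cerebellum.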

Rattus norvegicus [19] = assay: Biodistribution of compound in rats lung after an intravenous injection was measured at 1 hr; type: ADME, organism-based; conditions: in vivo; method in brief: as §1
Rattus norvegicus [20] = assay: Biodistribution of compound in rats brain after an intravenous injection was measured at 4 hr; type: ADME, organism-based; conditions: in vivo
Method in brief: (§5)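 Rats (male Sprague-Dawley, 225-300 g) given the 125I ligand (2-5 μCi, ~2200 Ci/mmol) in 0.2 mL saline via the femoral vein under ether anesthesia, then killed at set times. Whole brain removed, weighed and gamma-counted. % dose/organ is taken against diluted injectate aliquots. Mean of 3 rats ± std dev.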

Rattus norvegicus [21] = assay: Biodistribution of compound in rats muscle after an intravenous injection was measured at 24 hr; type: ADME, organism-based, Muscle tissue; conditions: in vivo; method in brief: as §1
Rattus norvegicus [22] = assay: Biodistribution of compound in rats blood after an intravenous injection was measured at 30 min; type: ADME, organism-based; conditions: in vivo, 0.5 h; method in brief: as §1
Rattus norvegicus [23] = assay: Biodistribution of compound in rats kidney after an intravenous injection was measured at 2 min; type: ADME, organism-based; conditions: in vivo; method in brief: as §1
Rattus norvegicus [24] = assay: Biodistribution of compound in rats liver after an intravenous injection was measured at 30 min; type: ADME, organism-based; conditions: in vivo, 0.5 h; method in brief: as §1
Rattus norvegicus [25] = assay: Biodistribution of compound in rats skin after an intravenous injection was measured at 24 hr; type: ADME, organism-based, Zone of skin; conditions: in vivo; method in brief: as §1
Rattus norvegicus [26] = assay: Biodistribution of compound in rats brain after an intravenous injection was measured at 30 min; type: ADME, organism-based; conditions: in vivo, 0.5 h; method in brief: as §5
Rattus norvegicus [27] = assay: Regional brain distribution of compound in rats cerebellum after an intravenous injection was measured at 2 min; type: ADME, organism-based; conditions: in vivo; method in brief: as §4
Rattus norvegicus [28] = assay: Biodistribution of compound in rats liver after an intravenous injection was measured at 24 hr; type: ADME, organism-based; conditions: in vivo; method in brief: as §1

Work on `CN1CCc2cc(Cl)c(O)cc2[C@@H](c2cccc(I)c2)C1` yielded a Biodistribution (Rattus norvegicus [1]) of 0.001, a Biodistribution (Rattus norvegicus [2]) of 7.638 and a Biodistribution (Rattus norvegicus [3]) of 0.268. The Biodistribution (Rattus norvegicus [4]) was 12.7%, the Biodistribution (Rattus norvegicus [5]) was 0.254 and the Biodistribution (Rattus norvegicus [6]) was 0.123. The Biodistribution (Rattus norvegicus [7]) was 1.17, the Biodistribution (Rattus norvegicus [8]) was 10.18 and the Biodistribution (Rattus norvegicus [9]) was 0.012. For the same compound, the Biodistribution (Rattus norvegicus [10]) was 10.8, the Biodistribution (Rattus norvegicus [11]) was 1.14 and the Biodistribution (Rattus norvegicus [12]) was 0.001. For the same compound, the Biodistribution (Rattus norvegicus [13]) was 0.883, the Biodistribution (Rattus norvegicus [14]) was 0.088 and the Biodistribution (Rattus norvegicus [15]) was 5.23%. It also gave a Kp at 4 h [16] of 5.23, a Kp at 4 h ([16]; brain / blood) of 5.23 and a Biodistribution (Rattus norvegicus [17]) of 9.3. The Biodistribution (Rattus norvegicus [18]) was 7.09% and 5.23%, the Biodistribution (Rattus norvegicus [19]) was 0.621 and the Biodistribution (Rattus norvegicus [20]) was 0.102. For the same compound, the Biodistribution (Rattus norvegicus [21]) was 0.201, the Biodistribution (Rattus norvegicus [22]) was 0.773 and the Biodistribution (Rattus norvegicus [23]) was 4.92. The Biodistribution (Rattus norvegicus [24]) was 11.45, the Biodistribution (Rattus norvegicus [25]) was 0.288 and the Biodistribution (Rattus norvegicus [26]) was 0.798. For the same compound, the Biodistribution (Rattus norvegicus [27]) was 1.03 and the Biodistribution (Rattus norvegicus [28]) was 3.84.
